Shown are actives, neighbours in structure and some others; about 12% of the full set was active somewhere.
Dynein cargo inh = dynein cargo transport inhibition; 3617.4 mouse cells, GR-EGFP nuclear translocation imaging; test concentration mostly 20 µM; stimulated with dexamethasone, 1 µM; active compounds read low; z-score, hits read low; 0.47% of 220,000 active; AID 1381;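 active means plate z-score of nuclear minus cytoplasmic receptor signal below a set negative limit, without overly bright fluorescence or cell loss, cut at about -3.5 in these data, passing the limit was not always enough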;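 further: z-score of nuclear minus cytoplasmic ring GR-EGFP intensity difference per well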
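medium = tetracycline-free induction medium containing charcoal-stripped FBS | probe or stimulus = dexamethasone, 1.0 µM final | timing = 48 h induction, then 1 h compound, then 30 min agonist, 37 °C | detection = automated 10x imaging of fixed Hoechst-stained cells | read-out basis = nuclear versus cytoplasmic GR-EGFP signal, averaged per well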
b-catenin transl = alters nuclear translocation of beta-catenin in HeLa cells | immunofluorescence imaging | nuclear translocation activity, % at 5 µM | 0.3% of 190,000 active;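 active means nuclear translocation activity above 50% at 5 µM, with a well cell count of 50 or more; inconclusive means wells under 50 cells across six images, flagged as toxic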;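 further: per-cell ratio of nuclear to cytoplasmic median beta-catenin stain intensity; plate controls were DMSO negative control for no effect and GSK-3 inhibitor IX positive control for full effect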
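Test system: HeLa cells, endogenous beta-catenin; Compound: single 5 µM dose plus 0.02–20 µM confirmation series; Times: compound exposure 24 h at 37°C; Signal: fluorescence imaging of beta-catenin antibody stain plus DAPI; Read-out: % activation, nuclear-to-cytoplasmic median beta-catenin signal ratio per cell.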
Autophagy mod = autophagy modulation, high-content screen; MEF GFP-LC3 puncta imaging; test concentration mostly 10 µM; 0.98% of 190,000 active; calls only at 10 µM (by protocol);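 active means percentage of spot-positive cells more than 3 SD above its plate mean, without a fluorescence outlier flag or 80% toxicity; inconclusive means no clear call, values can overlap the other calls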;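 further: spot-positive cell cutoff set from DMSO-treated cells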
Lmaj promast = Leishmania major promastigote growth inhibition | 9% of 200,000 active | inhibition, % at 10 µM | AID 1063 | Leishmania major promastigotes, resazurin fluorescence viability; in the data active means inhibition above about 50%;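 further: promastigotes grown with compound for 44 hours at 28 °C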
MT stabilizer = stabilizes microtubules in HeLa cells. HeLa tubulin immunostaining HCS, 24 h; share of cells brighter than vehicle mean+2SD. % tubulin-high responders, % at 10 µM. 0.83% of 200,000 active. AID 2205;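 active means plate Z-score above 3 for both tubulin-high and condensed-nucleus cell shares, with cell loss under 80%, at 10 µM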;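 further: anti alpha tubulin signal scored within the nucleus-defined area of each cell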
CHOP inhibitor = blocks CHOP induction under ER stress. CHO-K1 CHOP-promoter luciferase, tunicamycin-induced, 15-18 h. inhibition, % at 10 µM. 3.8% of 220,000 active;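 active means compounds that reduced the stress-induced luciferase reporter signal by more than about 70% of percent inhibition, limit read from the data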;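 further: 0% = tunicamycin plus vehicle and 100% = wells without tunicamycin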
Dynein inh conf = dynein cargo transport inhibition, confirmation; shares compounds with Dynein cargo inh; 3617.4 GR-EGFP nuclear translocation imaging, dexamethasone-induced; calls only at 20 µM; 69% of 1,000 active; AID 463116;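 active means inhibition of receptor movement into the nucleus at or above a set limit in both runs, with normal cell brightness and cell count; inconclusive means limit reached in only one run, brightness and count normal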;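 further: dexamethasone at 1 µM final in well for 30 min; nuclear minus cytoplasmic GR-EGFP mean intensity difference in channel 2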
An asterisk follows results filed as active; i = inactive; ? = inconclusive; nt = no result given; + = active, no number.

SMILES	Dynein cargo inh	b-catenin transl	Autophagy mod	Lmaj promast	MT stabilizer	CHOP inhibitor	Dynein inh conf
COc1ccc2ccccc2c1/C=N/O	0.119	-4.1	i	9.5	2.0	-4.1	nt
CC(C)N(Cc1nnc(-c2ccccc2Cl)o1)C(=O)c1cccc(C#N)c1	0.271	-5.5	i	5.9	3.2	nt	nt
COC(=O)CN1C(=O)N/C(=C/c2cc(OC)c(OC)cc2C)C1=O	-0.0799	0.6	i	-0.6	2.6	4.7	nt
O=C(Cn1c(=O)oc2cc(S(=O)(=O)NCc3ccccc3)ccc21)N1CCCC1	-5.21*	0.9	nt	nt	nt	15.7	i
Cc1cccc(NC(=O)CN2C(=O)N/C(=C/c3ccc(C)s3)C2=O)c1	-4.5	-1.1	i	-2.9	3.6	92.1*	?
O=[N+]([O-])c1cc([N+](=O)[O-])c2cccnc2c1Oc1ccccc1O	-4.38*	0.4	i	0.5	3.6	85.7*	+
S=C(Nc1ccc2snnc2c1)N1CCN(c2ccccn2)CC1	-0.299	-0.6	i	-4.6	2.6	16.4	nt
N#C/C(=C\c1sc(N2CCOCC2)nc1-c1ccccc1)C(=O)Nc1cccc2ccccc12	-5.6	-0.2	+	38.2	4.8	44.0	?
CC(NC(=O)OC(C)(C)C)C(=O)NC(CCC(=O)OCc1ccccc1)C(N)=O (stereo unspecified)	-0.675	-4.1	i	-1.4	1.1	-2.6	nt
CC(C)(C)C1CCc2onc(C(=O)Nc3cccnc3)c2C1 (stereo unspecified)	0.991	0.3	i	37.3	2.7	47.5	nt
CC(C)(C)C(=O)/C(=C/c1ccncc1)n1cncn1	-5.13*	1.2	i	100.3*	11.2	84.6*	+
COC(=O)c1cc(=O)n(Cc2ccc(F)cc2)c(=NCc2ccc(F)cc2)s1	-3	6.0	i	-2.2	2.1	-33.0	nt
Cc1nnsc1C(=O)N1CCC(CO)(Cc2ccccc2Cl)CC1	-0.512	-0.4	nt	nt	nt	-8.3	nt
Nc1ccc2c3c(cccc13)C(=O)N(c1ccccc1)C2=O	-5.03*	0.7	i	4.7	2.2	16.9	+
FC(F)(F)c1ccc(/C=N/N2CCN(Cc3cccc4ccccc34)CC2)cc1	-0.637	-0.2	i	5.4	2.7	28.0	nt
CCCS(=O)(=O)c1nnnn1-c1cccc(OC)c1	-5.5*	9.2	i	100.1*	2.1	nt	+
COC(C/C=C/C(=O)COCc1ccccc1)OC	-5.71*	0.5	nt	nt	nt	-30.2	+
Cc1cc(C)c2c(=O)n(CC(=O)N3CCC(N4CCCCC4)CC3)sc2n1	-4.17*	-6.5	i	3.7	5.1	38.9	i
CCSc1nnc(-c2sc3nnc(-c4ccccc4)c(-c4ccccc4)c3c2N)o1	-7.42	nt	?	28.2	1.8	31.7	i
CCc1sc(C(C2C(=O)CC(C)(C)CC2=O)C2C(=O)CC(C)(C)CC2=O)cc1[N+](=O)[O-]	-5.2*	1.6	i	23.9	2.3	-23.7	i
O=C(/C=C/c1cccc([N+](=O)[O-])c1)NC(=S)Nc1ccccc1C(=O)O	-3.51*	-1.3	i	4.1	2.5	3.2	+
O=C1C2C3C=CC(CO)(O3)C2C(=O)N1c1ccc(-c2ccccc2)cc1 (stereo unspecified)	-4.44*	-1.9	i	-3.1	1.9	nt	+
COc1ccccc1C1Nc2cccc3cccc(c23)N1	-4.69*	-0.6	i	17.2	1.7	87.0*	i
CCOC(=O)/C(=C\c1cccnc1)C(=O)c1cc(C(C)=O)c(Nc2ccccc2)s1	-5.68*	-2.9	+	100.2*	0.6	nt	+
COC(=O)c1cc(=O)n(Cc2ccco2)c(=Nc2ccc(F)c(Cl)c2)s1	-3.88*	nt	i	100.0*	17.6	29.1	+
SMILES	Dynein cargo inh	b-catenin transl	Autophagy mod	Lmaj promast	MT stabilizer	CHOP inhibitor	Dynein inh conf
CCn1c2ccccc2c2cc(/C=N/NC(=O)c3ccccc3C)ccc21	-0.66	1.0	i	1.1	15.4	3.0	nt
COc1ccccc1NC(=O)N1CCN(Cc2ccc3c(c2)OCO3)CC1	0.642	0.4	nt	nt	nt	9.4	nt
COc1ccc(OCc2nc3ccccc3n2C(C)C)cc1	0.818	-1.8	i	4.6	1.2	-9.7	nt
O=C(CN1CCC(n2nnc3cc(F)ccc32)CC1)NCCc1nc2ccccc2[nH]1	0.221	-4.4	i	1.5	2.7	-17.4	nt
O=c1c(Cl)c(Cl)cnn1Cc1ccc(F)cc1	-4.9*	0.6	i	73.3*	2.3	-99.5	+
COc1ccccc1CNC(=S)NC1CCCC1	-1.29	-0.5	i	37.3	3.9	9.1	nt
Cc1ccc(NC(=O)CSc2ncc3ccccn23)cc1	0.547	3.0	i	-3.6	4.1	-21.4	nt
COCCCNc1nc2c(-c3ccc(Cl)cc3)nnn2c2ccccc12	-4.19*	3.5	i	-4.0	3.0	-19.6	i
CC(C)N(C(=O)c1ccc2nc(-c3ccccc3)c(-c3ccccc3)nc2c1)C(C)C	-0.0859	-0.7	i	9.4	3.0	40.5	nt
CCc1c(C)nc2cc(-c3ccc(OC)c(OC)c3)nn2c1N1CCCC1	-0.288	-3.2	i	49.4	4.5	63.9	nt
CCN1CCN(C2=C(Cl)C(=O)N(Cc3ccccc3)C2=O)CC1	-4.74*	-2.2	i	92.0*	3.2	35.6	+
Cc1occc1C(=O)NNC(=O)C(c1ccccc1)c1ccccc1	-0.461	-0.1	i	2.2	1.8	26.0	nt
CC(C)(C)c1ccc(C(=O)CCCSC2=C(C#N)C(c3ccco3)C3=C(CCCC3=O)N2)cc1 (stereo unspecified)	0.292	6.5	i	30.1	7.9	41.6	nt
CCCCNc1cc(Cl)nc(N)n1	-0.915	2.5	nt	nt	nt	11.3	nt
S=C(NCCc1ccccn1)Nc1ccc(Cl)cc1Cl	0.0907	-0.7	i	3.5	4.4	-15.3	nt
C=CCn1c(C)cc(C(=O)Cn2ncc(Cl)c(Cl)c2=O)c1C	-4.58*	-1.5	i	86.5*	2.9	75.1*	+
O=C1C=CC2C(c3ccc4c(c3)OCO4)CC1N2Cc1ccccc1 (stereo unspecified)	-3.8*	-6.2	i	99.8*	4.2	-41.4	+
Cc1sc(NC(=O)CCl)c(C(=O)c2ccccc2)c1C	-3.75*	-3.1	i	100.6*	2.1	107.8*	+
CCOC(=O)C1CCCN(C(=O)Cn2sc3nc(C)cc(C)c3c2=O)C1 (stereo unspecified)	-4.08*	-6.5	i	-4.1	3.8	109.3*	?
COc1cc(C2Oc3ccccc3C=C2[N+](=O)[O-])cc(OC)c1OC (stereo unspecified)	-5.61*	2.9	nt	nt	nt	-143.1	+
O=C(Cn1ncc(Cl)c(Cl)c1=O)c1ccc(Cl)cc1	-3.99*	-1.3	i	75.9*	1.7	102.3*	i
O=C(NN1C(=O)c2ccccc2NC1c1ccccn1)c1ccc(Br)cc1 (stereo unspecified)	-0.442	nt	i	-5.3	2.7	29.0	nt
COC(=O)c1ccc(OC(=O)c2ccccc2F)cc1	-0.367	-0.7	i	-5.8	3.0	43.3	nt
